{"data": "Experimental data pooled from the literature", "cell line": "A549", "note": "Compare with care: the assays were run in different laboratories."}
{"SMILES": "CCC(=O)Nc1cc(Nc2nc(N3CCc4sccc4C3)c3cccnc3n2)c(OC)cc1N1CCSCC1", "assay": "cell growth or viability, MTT", "IC50": "7.91 µM"}
{"SMILES": "COc1ccccc1/C=C/CNCC(O)COc1ccncc1 (stereo not drawn)", "assay": "cell growth or viability, CCK-8", "conditions": "72 h", "IC50": "> 100 µM"}
{"SMILES": "Nc1ccc(-c2csc(Nc3ccc4c(O)ncnc4c3)n2)cc1", "assay": "cell growth or viability, MTT", "IC50": "29.6 µM"}
{"SMILES": "CCOc1cc(OCC)cc(C(=O)O[C@@H]2CN3Cc4c(cc5c(c4OC)OCO5)[C@@]24C=C[C@H](OC)C[C@@H]34)c1", "assay": "cell growth or viability, WST-1", "IC50": "> 10 µM"}
{"SMILES": "O=[N+]([O-])c1ccc(-c2csc(Nc3ccc4c(O)ncnc4c3)n2)cc1", "assay": "cell growth or viability, MTT", "IC50": "17.9 µM"}
{"SMILES": "COc1cc2ncnc(Nc3ccc(F)c(Cl)c3)c2cc1NC(=O)N/N=C/CN1CCCC1", "assay": "cell growth or viability, MTT", "conditions": "72 h", "IC50": "5.67 µM"}
{"SMILES": "C=CC(=O)Nc1cc(Nc2nc(N3CCc4sccc4C3)c3cccnc3n2)c(OC)cc1N1CCN(CCO)CC1", "assay": "cell growth or viability, MTT", "IC50": "5.31 µM"}
{"SMILES": "CCN(CC)CCn1cccc1/C=N/NC(=O)Nc1cc2c(Nc3ccc(F)c(Cl)c3)ncnc2cc1OC", "assay": "cell growth or viability, MTT", "conditions": "72 h", "IC50": "0.43 µM"}
{"SMILES": "O=C1NC(=NCc2cccs2)S/C1=C\\c1ccc2ncccc2c1", "assay": "cell growth or viability", "IC50": "> 10 µM"}
{"SMILES": "O=C1Nc2ccccc2/C1=N/NC(=O)c1cc2ccccc2[nH]1", "assay": "cell growth or viability", "IC50": "13 µM"}
{"SMILES": "COc1nc(OCc2cccc(-c3ccccc3)c2C)ccc1CNCCNC(C)=O", "assay": "cell growth or viability, MTT", "IC50": "4.6 µM"}
{"SMILES": "CCNC(=S)NC(=O)c1ccc2ccccc2c1", "assay": "cell growth or viability", "conditions": "48 h", "IC50": "5.01 µM"}
{"SMILES": "COc1ccc(-c2nn(-c3ccc(S(C)(=O)=O)cc3)cc2C=N/N=c2\\[nH]c(-c3ccc([N+](=O)[O-])cc3)cs2)cc1", "assay": "cell growth or viability, MTT", "conditions": "48 h", "IC50": "4.03 µM"}
{"SMILES": "CCC(=O)Nc1cc(Nc2nc(N3CCc4sccc4C3)c3cccnc3n2)c(OC)cc1N1CCN(CC)CC1", "assay": "cell growth or viability, MTT", "IC50": "21.9 µM"}
{"SMILES": "c1ccc2cc(-c3nnc(NC4CCCCC4)[nH]3)ccc2c1", "assay": "cell growth or viability", "conditions": "48 h", "IC50": "1.22 µM"}
{"SMILES": "Cc1ccc(C)n1-c1ccc(-c2nnc(S)s2)cc1", "assay": "cell growth or viability, MTT", "conditions": "72 h", "IC50": "223 µM"}
{"SMILES": "CC1=C(O)C(=O)C=C2C1=CC=C1[C@@]2(C)CC[C@@]2(C)[C@@H]3C[C@](C)(C(=O)OCCCO)CC[C@]3(C)CC[C@]12C", "assay": "cell growth or viability, MTT", "conditions": "48 h", "IC50": "4.3 µM"}
{"SMILES": "COc1ccc(NC(=O)Nc2ccc(OCc3nccc(OCC(F)(F)F)c3C)cc2)cc1", "assay": "cell growth or viability, MTT", "conditions": "72 h", "IC50": "12.5 µM"}
{"SMILES": "COc1cc2ncnc(Nc3ccc(F)c(Cl)c3)c2cc1NC(=O)N/N=C/c1cccn1CCCN1CCCCC1", "assay": "cell growth or viability, MTT", "conditions": "72 h", "IC50": "3.08 µM"}
{"SMILES": "CC(C)(C)NC(=O)NNC(=O)c1ccc(Nc2nccc(-c3ccccn3)n2)cc1", "assay": "cell growth or viability, MTT", "IC50": "> 40 µM"}
{"SMILES": "CCN(CC)C(=S)NC(=O)c1ccc2ccccc2c1", "assay": "cell growth or viability", "conditions": "48 h", "IC50": "4.76 µM"}
{"SMILES": "Cn1c(=O)c2c(ncn2Cc2nnc(SCC(=O)Nc3ccccc3)n2-c2ccccc2)n(C)c1=O", "assay": "cell growth or viability, MTT", "IC50": "143 µM"}
{"SMILES": "COc1ccc2c(c1)/C(=N/NC(=O)c1cc3ccccc3[nH]1)C(=O)N2C", "assay": "cell growth or viability", "IC50": "1.93 µM"}
{"SMILES": "COc1ccccc1OCCNCC(O)COc1cccc2[nH]c3ccccc3c12 (stereo not drawn)", "assay": "cell growth or viability, CCK-8", "conditions": "72 h", "IC50": "22.9 µM"}
{"SMILES": "COc1cc2c(Nc3ccc(NC(=O)c4ccccc4)cc3)ncnc2cc1OCCCN1CCOCC1", "assay": "cell growth or viability, MTS", "conditions": "48 h", "IC50": "3.2 µM"}
{"SMILES": "COC(=O)/C=C/C=C/c1ccc2c(c1)OCO2", "assay": "cell growth or viability, SRB", "IC50": "162 µM"}
{"SMILES": "NNC(=O)c1ccncc1", "assay": "cell growth or viability, MTT", "conditions": "72 h", "IC50": "> 450 µM"}
{"SMILES": "COc1ccc(-c2nc(C(=O)Nc3nnc(-c4cc5ccccc5[nH]4)s3)cc3c2[nH]c2ccccc23)cc1", "assay": "cell growth or viability, MTT", "conditions": "72 h", "IC50": "2.82 µM"}
{"SMILES": "CS(=O)(=O)c1ccc(-n2cc(/C=N/N=c3\\[nH]c(-c4ccc(Br)cc4)cs3)c(-c3ccc(Br)cc3)n2)cc1", "assay": "cell growth or viability, MTT", "conditions": "48 h", "IC50": "9.41 µM"}
{"SMILES": "COc1ccnc(COc2ccc(NC(=O)Nc3ccc(Cl)cc3)cc2)c1OC", "assay": "cell growth or viability, MTT", "conditions": "72 h", "IC50": "10.4 µM"}
{"SMILES": "CN(C)CCn1cccc1/C=N/NC(=O)Nc1cc2c(Nc3ccc(F)c(Cl)c3)ncnc2cc1O[C@H]1CCOC1", "assay": "cell growth or viability, MTT", "conditions": "72 h", "IC50": "1.84 µM"}
{"SMILES": "COc1cccc(Oc2ccccc2NC(=O)CNC(=O)c2c(C)cc(C)cc2C)c1", "assay": "cell growth or viability", "IC50": "4.7 µM"}
{"SMILES": "C=CC(=O)Nc1cc(Nc2nc(N3CCc4sccc4C3)c3cccnc3n2)c(OC)cc1N(C)C", "assay": "cell growth or viability, MTT", "IC50": "> 50 µM"}
{"SMILES": "CC1=C(O)C(=O)C=C2C1=CC=C1[C@@]2(C)CC[C@@]2(C)[C@@H]3C[C@](C)(C(=O)OCCCCCO)CC[C@]3(C)CC[C@]12C", "assay": "cell growth or viability, MTT", "conditions": "48 h", "IC50": "> 100 µM"}
{"SMILES": "COc1cccc2c1C(=O)c1c(O)c3c(c(O)c1C2=O)C[C@@](O)(C(=O)CO)C[C@@H]3O[C@H]1C[C@H](N)[C@H](O)[C@H](C)O1", "assay": "cell growth or viability, MTT", "conditions": "24 h", "IC50": "> 100 µM"}
{"SMILES": "COc1cc2ncnc(Nc3ccc(F)c(Cl)c3)c2cc1NC(=O)N/N=C/c1cccn1CCN1CCCC1", "assay": "cell growth or viability, MTT", "conditions": "72 h", "IC50": "0.35 µM"}
{"SMILES": "COc1cccc2c1C(=O)c1c(O)c3c(c(O)c1C2=O)C[C@@](O)(C(=O)CO)C[C@@H]3O[C@H]1C[C@H](N)[C@H](O)[C@H](C)O1", "assay": "cell growth or viability, SRB", "IC50": "0.62 µM"}
{"SMILES": "COCCCOc1ccnc(COc2ccc(NC(=O)Nc3ccc(OC)cc3)cc2)c1C", "assay": "cell growth or viability, MTT", "conditions": "72 h", "IC50": "11.4 µM"}
{"SMILES": "COc1cc(/C=C/C(=O)C(=Cc2cccc(OC)c2OC)C(=O)/C=C/c2ccc(O)c(OC)c2)ccc1O", "assay": "colony formation", "conditions": "9 days", "IC50": "~0.4 µM"}
{"SMILES": "COc1cc2ncnc(Nc3ccc(F)c(Cl)c3)c2cc1NC(=O)N/N=C/c1cccn1CCN(C)C", "assay": "cell growth or viability, MTT", "conditions": "72 h", "IC50": "4.3 µM"}
{"SMILES": "COc1ccccc1/C=C/CNCC(O)COc1ccc2ccccc2c1 (stereo not drawn)", "assay": "cell growth or viability, CCK-8", "conditions": "72 h", "IC50": "17.1 µM"}
{"SMILES": "Cc1c(OCC(F)(F)F)ccnc1COc1ccc(NC(=O)Nc2cccc(C(F)(F)F)c2)cc1", "assay": "cell growth or viability, MTT", "conditions": "72 h", "IC50": "2.65 µM"}
{"SMILES": "O=C(NNC(=O)c1ccc(Nc2nccc(-c3ccccn3)n2)cc1)NC1CCCC1", "assay": "cell growth or viability, MTT", "IC50": "> 40 µM"}
{"SMILES": "Brc1ccc(Nc2nc(N/N=C\\c3c[nH]c4ccccc34)nc(Nc3ccccc3)n2)cc1", "assay": "cell growth or viability, SRB", "conditions": "72 h", "IC50": "11.6 µM"}
{"SMILES": "CCN(CC)CCn1cccc1/C=N/NC(=O)Nc1cc2c(Nc3ccc(F)c(Cl)c3)ncnc2cc1O[C@H]1CCOC1", "assay": "cell growth or viability, MTT", "conditions": "72 h", "IC50": "1.59 µM"}
{"SMILES": "Oc1ncnc2cc(Nc3nc(-c4ccc(Cl)cc4)cs3)ccc12", "assay": "cell growth or viability, MTT", "IC50": "20.8 µM"}
{"SMILES": "C=CC(=O)N1CCC[C@@H](n2nc(-c3ccc(Oc4ccccc4)cc3)c3c(N)ncnc32)C1", "assay": "cell growth or viability", "IC50": "> 10 µM"}
{"SMILES": "COCCCOc1ccnc(COc2ccc(NC(=O)Nc3ccc(F)cc3)cc2)c1C", "assay": "cell growth or viability, MTT", "conditions": "72 h", "IC50": "5.74 µM"}
{"SMILES": "CCC(=O)Nc1cc(Nc2nc(N3CCc4sccc4C3)c3cccnc3n2)c(OC)cc1N1CCOCC1", "assay": "cell growth or viability, MTT", "IC50": "> 50 µM"}
{"SMILES": "O=C([O-])c1ccc(-n2nc(-c3ccccc3O)nc2-c2ccccc2[O-])cc1.O=C([O-])c1ccc(-n2nc(-c3ccccc3O)nc2-c2ccccc2[O-])cc1.[Ti+4]", "assay": "cell growth or viability, MTT", "conditions": "72 h", "IC50": "20 µM"}
{"SMILES": "C=C(Cl)C(=O)Nc1cc(Nc2nc(Nc3cnn(C)c3)c3sccc3n2)c(OC)cc1N(C)CCN(C)C", "assay": "cell growth or viability, MTT", "IC50": "0.441 µM"}
{"SMILES": "Cc1ccc(NC(=O)NNC(=O)c2ccc(Nc3nccc(-c4cccnc4)n3)cc2)cc1", "assay": "cell growth or viability, MTT", "conditions": "24 h", "IC50": "8.38 µM"}
{"SMILES": "CN1C(=O)/C(=N\\NC(=O)c2cc3ccccc3[nH]2)c2cc(Cl)ccc21", "assay": "cell growth or viability", "IC50": "2.13 µM"}
{"SMILES": "COc1ccccc1/C=C/CNCC(O)COc1cccc2ccccc12 (stereo not drawn)", "assay": "cell growth or viability, CCK-8", "conditions": "72 h", "IC50": "16.9 µM"}
{"SMILES": "O=C(CN1C(=O)/C(=C/c2cccc(Br)c2)SC1=S)Nc1ccccc1", "assay": "cell growth or viability, MTT", "IC50": "25.5 µM"}
{"SMILES": "COc1ccccc1OCCN(C)CC(O)COc1cccc2[nH]c3ccccc3c12 (stereo not drawn)", "assay": "cell growth or viability, CCK-8", "conditions": "72 h", "IC50": "33.3 µM"}
{"SMILES": "C=CC(=O)Nc1cc(Nc2nc(N3CCOCC3)c3sccc3n2)c(OC)cc1N(C)CCN(C)C", "assay": "cell growth or viability, MTT", "IC50": "> 50 µM"}
